{"source": "paper PMC6980747", "about": "(Cell chemical biology, 2019)", "key": {"[1]": {"tested_on": "AKT1, AKT2, AKT3 in MDA-MB-468 cells", "experiment": "Immunoblot of AKT isoform degradation in MDA-MB-468 cells", "type": "cell-based"}, "ZR-75-1 cells": {"tested_on": "ZR-75-1 cells", "experiment": "Growth rate inhibition", "type": "cell-based", "settings": "ZR-75-1, 72-hour treatment"}, "[2]": {"tested_on": "pPRAS40, pGSK3β, pS6 in T47D cells", "experiment": "Immunoblot of downstream AKT signaling in T47D cells", "type": "cell-based", "settings": "24 hours"}, "[3]": {"tested_on": "pPRAS40 in T47D and MDA-MB-468 cells", "experiment": "Time course and washout immunoblots of pPRAS40", "type": "cell-based", "settings": "for pPRAS40 levels over time: 250 nM, T47D and MDA-MB-468, continuous treatment; for pPRAS40 levels after washout: 12 hours treatment with 250 nM, then washout"}, "[4]": {"tested_on": "ZR-75-1, T47D, LNCaP, and MCF-7 cells", "experiment": "Growth rate inhibition", "type": "cell-based", "settings": "72-hour treatment, Figures 3A-D"}, "[5]": {"tested_on": "AKT isoforms in T47D cells", "experiment": "Immunoblot of AKT degradation in T47D cells", "type": "cell-based", "settings": "24-hour treatment, 250 nM"}, "AKT1": {"biological_target": "AKT1 (Homo sapiens, UniProt P31749)", "sequence (P31749 whole entry)": "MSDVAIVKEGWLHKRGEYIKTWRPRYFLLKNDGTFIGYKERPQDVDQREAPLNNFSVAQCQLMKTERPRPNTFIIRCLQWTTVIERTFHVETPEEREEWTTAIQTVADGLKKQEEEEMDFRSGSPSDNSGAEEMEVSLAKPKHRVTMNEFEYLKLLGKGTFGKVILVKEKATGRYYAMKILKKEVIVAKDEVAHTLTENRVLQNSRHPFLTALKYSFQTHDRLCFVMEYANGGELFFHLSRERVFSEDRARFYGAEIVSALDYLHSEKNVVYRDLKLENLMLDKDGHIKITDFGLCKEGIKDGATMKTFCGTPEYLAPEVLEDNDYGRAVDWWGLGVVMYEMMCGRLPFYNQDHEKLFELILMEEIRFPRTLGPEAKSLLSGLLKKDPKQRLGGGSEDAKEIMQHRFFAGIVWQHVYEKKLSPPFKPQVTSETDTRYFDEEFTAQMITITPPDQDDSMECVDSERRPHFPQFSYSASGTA", "experiment": "Z'-LYTE FRET-based kinase inhibition assay, AKT1", "type": "biochemical"}, "S6K1 [6]": {"biological_target": "T1, S6K1 (Homo sapiens, UniProt P23443)", "T1 sequence (P23443 whole entry)": "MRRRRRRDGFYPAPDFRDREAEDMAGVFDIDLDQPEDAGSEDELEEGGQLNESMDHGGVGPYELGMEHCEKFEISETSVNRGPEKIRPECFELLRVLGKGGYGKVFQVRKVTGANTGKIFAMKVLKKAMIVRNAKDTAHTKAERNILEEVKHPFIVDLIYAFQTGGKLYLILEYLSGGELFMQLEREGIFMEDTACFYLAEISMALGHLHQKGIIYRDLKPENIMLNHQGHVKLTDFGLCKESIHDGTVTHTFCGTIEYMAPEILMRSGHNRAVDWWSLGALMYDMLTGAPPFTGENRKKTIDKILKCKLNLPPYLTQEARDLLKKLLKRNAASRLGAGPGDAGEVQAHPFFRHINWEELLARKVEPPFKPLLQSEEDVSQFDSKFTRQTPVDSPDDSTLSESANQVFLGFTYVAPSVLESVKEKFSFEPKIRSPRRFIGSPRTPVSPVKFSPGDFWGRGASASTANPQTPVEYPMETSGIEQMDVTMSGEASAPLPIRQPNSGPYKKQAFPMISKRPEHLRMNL", "experiment": "Z'-LYTE kinase assay, S6K1", "type": "biochemical"}, "AKT3": {"biological_target": "AKT3 (Homo sapiens, UniProt Q9Y243)", "sequence (Q9Y243 whole entry)": "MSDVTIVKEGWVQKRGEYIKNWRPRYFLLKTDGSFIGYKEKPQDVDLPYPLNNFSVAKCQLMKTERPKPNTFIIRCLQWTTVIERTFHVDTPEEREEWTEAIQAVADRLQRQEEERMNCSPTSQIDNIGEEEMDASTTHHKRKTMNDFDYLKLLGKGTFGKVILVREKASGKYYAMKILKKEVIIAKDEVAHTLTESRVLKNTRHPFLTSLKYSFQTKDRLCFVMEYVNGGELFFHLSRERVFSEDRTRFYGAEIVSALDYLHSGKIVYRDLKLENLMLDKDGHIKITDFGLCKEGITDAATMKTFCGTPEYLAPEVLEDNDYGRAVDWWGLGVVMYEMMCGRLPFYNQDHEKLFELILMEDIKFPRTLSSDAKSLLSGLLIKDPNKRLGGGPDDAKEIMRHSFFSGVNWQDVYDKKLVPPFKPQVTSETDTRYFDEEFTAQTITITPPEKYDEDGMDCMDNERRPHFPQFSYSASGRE", "experiment": "Z'-LYTE FRET-based kinase inhibition assay, AKT3", "type": "biochemical"}, "[7]": {"tested_on": "MDA-MB-468 and HCC1937 cells", "experiment": "Growth rate inhibition", "type": "cell-based", "settings": "MDA-MB-468 and HCC1937, 72-hour treatment"}, "[8]": {"tested_on": "Ikaros (IKZF1) and Aiolos (IKZF3)", "experiment": "Immunoblot of Ikaros and Aiolos degradation", "type": "cell-based", "settings": "24 hours of drug treatment", "procedure,_shortened": "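Cells were seeded at 250,000/mL (T47D at 200,000/mL) in RPMI or DMEM with 10% serum, left overnight, then given test compound. They were lysed 15 min in RIPA (pH 7.5) with 0.1% SDS, phosphatase and protease inhibitors, cleared at 14,000 rpm for 10 min at 4°C, and protein-normalized. Lysates went through SDS-PAGE and nitrocellulose transfer, milk block, primary antibodies at 4°C overnight, and fluorescent secondaries 1 h RT. Imaging was on a LI-COR Odyssey.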"}, "MOLT4 cells proteome": {"tested_on": "MOLT4 cells proteome", "experiment": "TMT quantitative mass spectrometry proteomics in MOLT4 cells", "type": "cell-based, human", "settings": "MOLT4, 250 nM, 4 hours, vs DMSO"}, "PKG1": {"biological_target": "PKG1 (Homo sapiens, UniProt Q13976)", "sequence (Q13976 whole entry)": "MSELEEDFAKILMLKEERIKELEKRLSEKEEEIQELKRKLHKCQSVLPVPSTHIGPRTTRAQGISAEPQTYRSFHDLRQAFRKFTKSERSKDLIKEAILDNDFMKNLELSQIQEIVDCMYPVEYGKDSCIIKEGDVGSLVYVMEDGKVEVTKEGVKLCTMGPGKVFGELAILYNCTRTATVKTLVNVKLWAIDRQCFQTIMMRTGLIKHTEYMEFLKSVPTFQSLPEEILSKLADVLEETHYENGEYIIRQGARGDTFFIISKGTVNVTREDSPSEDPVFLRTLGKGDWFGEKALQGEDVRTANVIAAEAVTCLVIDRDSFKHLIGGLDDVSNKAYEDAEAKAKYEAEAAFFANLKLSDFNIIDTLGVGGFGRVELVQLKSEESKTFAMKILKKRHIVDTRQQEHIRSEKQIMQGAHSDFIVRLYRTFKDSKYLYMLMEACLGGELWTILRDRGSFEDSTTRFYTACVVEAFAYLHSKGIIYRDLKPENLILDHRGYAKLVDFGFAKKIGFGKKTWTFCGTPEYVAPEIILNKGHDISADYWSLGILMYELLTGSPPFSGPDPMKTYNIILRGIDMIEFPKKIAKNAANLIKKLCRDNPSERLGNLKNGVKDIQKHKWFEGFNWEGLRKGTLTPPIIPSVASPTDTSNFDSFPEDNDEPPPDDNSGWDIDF", "experiment": "Z'-LYTE kinase assay, PKG1", "type": "biochemical"}, "S6K1 [9]": {"biological_target": "T1, S6K1", "experiment": "Immunoblot of S6K1 degradation", "type": "cell-based"}, "RET (V804M)": {"biological_target": "RET (V804M) (Homo sapiens, UniProt P07949, V804M)", "sequence (P07949 29-1114 V804M)": "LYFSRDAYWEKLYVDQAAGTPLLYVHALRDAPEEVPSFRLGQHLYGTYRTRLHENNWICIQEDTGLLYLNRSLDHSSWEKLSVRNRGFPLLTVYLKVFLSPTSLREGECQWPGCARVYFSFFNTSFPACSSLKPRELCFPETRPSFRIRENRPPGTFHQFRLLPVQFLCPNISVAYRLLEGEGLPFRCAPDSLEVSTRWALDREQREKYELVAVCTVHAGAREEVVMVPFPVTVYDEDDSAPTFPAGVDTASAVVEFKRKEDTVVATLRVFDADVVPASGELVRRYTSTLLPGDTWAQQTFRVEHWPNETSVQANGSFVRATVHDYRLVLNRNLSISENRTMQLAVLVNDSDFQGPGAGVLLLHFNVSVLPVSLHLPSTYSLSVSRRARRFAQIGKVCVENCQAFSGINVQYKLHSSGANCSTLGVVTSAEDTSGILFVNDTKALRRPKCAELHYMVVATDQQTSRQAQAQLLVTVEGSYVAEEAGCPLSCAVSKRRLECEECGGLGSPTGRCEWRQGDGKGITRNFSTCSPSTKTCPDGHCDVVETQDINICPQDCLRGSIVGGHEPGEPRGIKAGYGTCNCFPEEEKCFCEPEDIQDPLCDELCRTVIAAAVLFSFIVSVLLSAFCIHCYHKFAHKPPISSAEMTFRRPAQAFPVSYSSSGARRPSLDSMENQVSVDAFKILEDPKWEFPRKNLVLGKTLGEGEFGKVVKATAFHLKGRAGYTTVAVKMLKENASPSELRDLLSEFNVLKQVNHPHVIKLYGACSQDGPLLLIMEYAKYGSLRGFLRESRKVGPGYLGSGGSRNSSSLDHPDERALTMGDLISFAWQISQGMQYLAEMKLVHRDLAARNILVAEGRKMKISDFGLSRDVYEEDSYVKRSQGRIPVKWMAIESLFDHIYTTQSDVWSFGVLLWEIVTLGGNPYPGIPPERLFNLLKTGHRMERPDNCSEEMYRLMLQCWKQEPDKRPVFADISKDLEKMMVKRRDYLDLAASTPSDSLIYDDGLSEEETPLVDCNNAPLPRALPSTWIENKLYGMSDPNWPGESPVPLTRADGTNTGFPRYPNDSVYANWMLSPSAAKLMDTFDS", "experiment": "LanthaScreen assay, RET", "type": "biochemical"}, "AKT2": {"biological_target": "AKT2 (Homo sapiens, UniProt P31751)", "sequence (P31751 whole entry)": "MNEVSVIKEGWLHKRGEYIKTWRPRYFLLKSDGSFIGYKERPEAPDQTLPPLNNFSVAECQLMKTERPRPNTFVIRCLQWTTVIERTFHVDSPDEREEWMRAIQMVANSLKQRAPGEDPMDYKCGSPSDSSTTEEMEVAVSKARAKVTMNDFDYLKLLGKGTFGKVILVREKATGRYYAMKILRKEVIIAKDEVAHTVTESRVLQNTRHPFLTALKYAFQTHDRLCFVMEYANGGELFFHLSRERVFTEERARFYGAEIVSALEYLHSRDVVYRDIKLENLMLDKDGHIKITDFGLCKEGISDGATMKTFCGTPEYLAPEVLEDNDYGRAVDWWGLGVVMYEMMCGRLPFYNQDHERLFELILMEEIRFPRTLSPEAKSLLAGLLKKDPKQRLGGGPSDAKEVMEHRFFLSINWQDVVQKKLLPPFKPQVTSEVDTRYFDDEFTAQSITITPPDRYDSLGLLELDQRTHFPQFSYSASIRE", "experiment": "Z'-LYTE FRET-based kinase inhibition assay, AKT2", "type": "biochemical"}, "[10]": {"tested_on": "AKT in T47D and MDA-MB-468 cells", "experiment": "Time course and washout immunoblots of AKT levels", "type": "cell-based"}}, "data": [{"smiles": "C[C@@H]1C[C@@H](O)c2ncnc(N3CCN(C(=O)[C@H](CNCCCCCCCCCCc4cccc5c4CN(C4CCC(=O)N(C)C4=O)C5=O)c4ccc(Cl)cc4)CC3)c21", "note": "(stereo partly drawn) [INY-03-112, 3-(4-(10-(((S)-2-(4-chlorophenyl)-3-(4-((5R,7R)-7-hydroxy-5-methyl-6,7-dihydro-5H-cyclopenta[d]pyrimidin-4-yl)piperazin-1-yl)-3-oxopropyl)amino)decyl)-1-oxoisoindolin-2-yl)-1-methylpiperidine-2,6-dione]", "values": [{"measurement": "AKT isoform degradation", "setting": "[1]; MDA-MB-468, immunoblot", "value": "did not induce potent degradation of any AKT isoform"}, {"measurement": "GR50", "setting": "ZR-75-1 cells", "value": 413, "unit": "nM"}]}, {"smiles": "CC(C)NC[C@@H](C(=O)N1CCN(c2ncnc3c2[C@H](C)C[C@H]3O)CC1)c1ccc(Cl)cc1", "note": "[GDC-0068, ipatasertib, reference compound]", "values": [{"measurement": "dose required to observe comparable effects on pPRAS40, pGSK3β, and pS6", "setting": "[2]; comparable to 250 nM INY-03-041", "value": "up to 1 μM"}, {"measurement": "GR50", "setting": "ZR-75-1 cells", "value": 229, "unit": "nM"}, {"measurement": "pPRAS40 levels over time", "setting": "[3]", "value": "less pronounced inhibition of pPRAS40"}, {"measurement": "pPRAS40 levels after washout", "setting": "[3]", "value": "rebound of pPRAS40"}]}, {"smiles": "Nc1cccc2c1CN(C1CCC(=O)NC1=O)C2=O", "note": "(centres unmarked) [lenalidomide]", "values": [{"measurement": "anti-proliferative effects", "setting": "[4]", "value": "did not have strong anti-proliferative effects"}]}, {"smiles": "C[C@@H]1C[C@@H](O)c2ncnc(N3CCN(C(=O)[C@H](CNCCCCCCCCCCc4cccc5c4CN(C4CCC(=O)NC4=O)C5=O)c4ccc(Cl)cc4)CC3)c21", "note": "(stereo partly drawn) [INY-03-041, 3-(4-(10-(((S)-2-(4-chlorophenyl)-3-(4-((5R,7R)-7-hydroxy-5-methyl-6,7-dihydro-5H-cyclopenta[d]pyrimidin-4-yl)piperazin-1-yl)-3-oxopropyl)amino)decyl)-1-oxoisoindolin-2-yl)piperidine-2,6-dione]", "values": [{"measurement": "AKT isoform levels after treatment", "setting": "[5]", "value": "no detectable levels of all three AKT isoforms"}, {"measurement": "concentration that significantly reduced pPRAS40, pGSK3β, and pS6 levels", "setting": "[2]", "value": 250, "unit": "nM"}, {"measurement": "IC50", "setting": "AKT1", "value": 2, "unit": "nM"}, {"measurement": "IC50", "setting": "S6K1 [6]", "value": 37.3, "unit": "nM"}, {"measurement": "IC50", "setting": "AKT3", "value": 3.5, "unit": "nM"}, {"measurement": "time to partial degradation of all AKT isoforms", "setting": "[1]; MDA-MB-468, 250 nM", "value": "≤ 4", "unit": "h"}, {"measurement": "concentration at which diminished AKT degradation (hook effect) was observed", "setting": "[1]; MDA-MB-468, 12-hour treatment", "value": "≥ 500", "unit": "nM"}, {"measurement": "GR50", "setting": "ZR-75-1 cells", "value": 16, "unit": "nM"}, {"measurement": "fold increased potency compared to GDC-0068 (GR50)", "setting": "ZR-75-1 cells", "value": 14, "unit": "fold"}, {"measurement": "GR50 comparison", "setting": "[7]", "value": "no apparent differences in GR50 values between INY-03-041 and INY-03-112"}, {"measurement": "IKZF1 and IKZF3 degradation (immunoblot)", "setting": "[8]", "value": "weak IKZF1 and IKZF3 degradation"}, {"measurement": "concentration at which IKZF1 and IKZF3 degradation was seen", "setting": "[8]", "value": "≥ 500", "unit": "nM"}, {"measurement": "S6K1 and PKG1 abundance (proteomics)", "setting": "MOLT4 cells proteome", "value": "no downregulation of either kinases was observed"}, {"measurement": "change in protein abundance (proteomics)", "setting": "MOLT4 cells proteome", "value": "significant downregulation of all three AKT isoforms, as well as RNF166"}, {"measurement": "pPRAS40 levels over time", "setting": "[3]", "value": "significantly reduced for up to 96 hours"}, {"measurement": "pPRAS40 levels after washout", "setting": "[3]", "value": "potently suppressed levels of pPRAS40 for up to 96 hours after washout"}, {"measurement": "IC50", "setting": "PKG1", "value": 33.2, "unit": "nM"}, {"measurement": "S6K1 degradation (immunoblot)", "setting": "S6K1 [9]", "value": "did not induce S6K1 degradation"}, {"measurement": "IC50", "setting": "RET (V804M)", "value": "> 10000", "unit": "nM"}, {"measurement": "IC50", "setting": "AKT2", "value": 6.8, "unit": "nM"}, {"measurement": "duration of sustained destabilization of all three AKT isoforms", "setting": "[10]; 250 nM, T47D and MDA-MB-468", "value": "at least 96 hours"}, {"measurement": "AKT levels after compound washout", "setting": "[10]; 12 hours treatment with 250 nM, then washout", "value": "no detectable rebound of AKT levels for up to 96 hours"}]}]}
